Assay results reported in publication PMC3348450 (Investigational New Drugs, 2011).

How the values were obtained:
[1] = Treatment-related adverse events; assay type: in vivo, human
Summary of the method: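 Adverse events were graded by CTCAE version 3.0 throughout both studies in 18 Japanese patients on the oral test compound, taken in the fed state. Study 1 gave 5 mg BID continuously, six patients first receiving a single 5-mg dose. Study 2 gave single 5-, 7- and 10-mg doses, then 5 mg BID. Titration was to 7 then 10 mg BID; reduction was to 3 or 2 mg BID.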

[2] = Treatment-related laboratory abnormalities, phase I Study 1 and Study 2; assay type: in vivo, human; conditions: treatment-related laboratory abnormality; pooled; N = 18
Summary of the method: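 Laboratory abnormalities were pooled across 18 Japanese patients with solid tumours from two studies. Patients took the oral test compound in the fed state: 5 mg BID continuous dosing, preceded by single doses in some patients (5 mg; or 5, 7 and 10 mg in Study 2). Dose could be raised to 7 then 10 mg BID, or cut to 3 or 2 mg BID for toxicity.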

[3] = Plasma pharmacokinetics of axitinib; assay type: in vivo, human
thyroid gland = experiment: Thyroid function tests; assay type: in vivo, human; conditions: two studies, 18 patients
Summary of the method: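 Study 1 measured TSH weekly in cycle 1, then every 2 weeks. Study 2 determined anti-TPO and antithyroglobulin antibody titres at screening, and measured TSH, free T3, free T4 and thyroglobulin weekly in cycle 1, then every 2 weeks. Study 2 also measured total cholesterol and CPK, monitored thyroid tests at every visit, and gave thyroid hormone replacement according to TSH to keep patients euthyroid.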

[4] = system: advanced malignant solid tumors; experiment: Preliminary antitumor activity; assay type: in vivo, human; conditions: 11 of 17 evaluable patients who had a target lesion
[5] = cited from earlier work
[6] = cited from earlier work; remark: listed apart in the source
[7] = cited from earlier work; remark: listed apart in the source
[8] = Study 2 (N = 6), four patients received thyroid hormone replacement therapy
[9] = treatment-related, pooled, N = 18

CNC(=O)c1ccccc1Sc1ccc2c(/C=C/c3ccccn3)n[nH]c2c1 [axitinib, Axitinib]
Grade 3/4 fatigue, patients ([1]; 18 patients): 28%
Grade 3/4 hypertension, patients ([1]; 18 patients): 33%
Grade 3/4 fatigue, patients ([1]; Study 1): 42%
Treatment-related fatigue, all grades ([1]; Study 1 (N = 12)): 10 (83) n (%)
Treatment-related fatigue, grade 3/4 ([1]; Study 1 (N = 12)): 5 (42) n (%)
Treatment-related fatigue, all grades [1, 8]: 5 (83) n (%)
Treatment-related fatigue, grade 3/4 [1, 8]: 0 n (%)
Anorexia, patients ([1]; treatment-related, 18 patients): 72%
Diarrhea, patients ([1]; treatment-related, 18 patients): 67%
Hand–foot syndrome, patients ([1]; treatment-related, 18 patients): 67%
Hypertension, patients ([1]; treatment-related, 18 patients): 61%
Fatigue, all grades ([1]; treatment-related, pooled Study 1 and Study 2, N = 18): 15 (83) n (%)
Anorexia, all grades [1, 9]: 13 (72) n (%)
Constipation, all grades [1, 9]: 7 (39) n (%)
Diarrhea, all grades [1, 9]: 12 (67) n (%)
Epistaxis, all grades [1, 9]: 5 (28) n (%)
Hand–foot syndrome, all grades [1, 9]: 12 (67) n (%)
Hand–foot syndrome, grade 3/4 [1, 9]: 1 (6) n (%)
Headache, all grades [1, 9]: 4 (22) n (%)
Hoarseness, all grades [1, 9]: 9 (50) n (%)
Hypertension, all grades [1, 9]: 11 (61) n (%)
Nausea, all grades [1, 9]: 4 (22) n (%)
Rash, all grades [1, 9]: 6 (33) n (%)
Stomatitis, all grades [1, 9]: 10 (56) n (%)
Fatigue (all grades), patients ([1]; treatment-related, two studies, 18 patients): 83%
Anemia ([1]; two phase I studies): not reported as an adverse event
ALP increased, all grades [2]: 4 (22) n (%)
AST increased, all grades [2]: 4 (22) n (%)
Blood glucose increased, all grades [2]: 5 (28) n (%)
Blood glucose increased, grade 3/4 [2]: 0 n (%)
Hematuria, all grades [2]: 7 (39) n (%)
Lipase increased, all grades [2]: 6 (33) n (%)
Lipase increased, grade 3/4 [2]: 0 n (%)
Lymphocyte count decreased, all grades [2]: 1 (6) n (%)
Lymphocyte count decreased, grade 3/4 [2]: 0 n (%)
Neutrophil count decreased, all grades [2]: 3 (17) n (%)
Neutrophil count decreased, grade 3/4 [2]: 1 (6) n (%)
Platelet count decreased, all grades [2]: 6 (33) n (%)
Platelet count decreased, grade 3/4 [2]: 0 n (%)
Proteinuria, all grades [2]: 9 (50) n (%)
TSH decreased, all grades [2]: 4 (22) n (%)
TSH increased, all grades [2]: 13 (72) n (%)
AUC ([3]; human, plasma, oral, 5 mg): 138 ng·h/mL
Tmax ([3]; human, plasma, oral, 5 mg): 4.04 h
half-life ([3]; human, plasma, oral, 10 mg): 4.8 to 5.9 h
Time after administration at which plasma concentration reached maximum (Cmax) ([3]; single dose 5, 7, 10 mg, Study 2): ~ 4 h
Dose linearity of plasma pharmacokinetics ([3]; single dosing of 5 mg, 7 mg and 10 mg): generally linear
Patients with elevation of TSH above the upper limit of normal range (thyroid gland): 89%
Evaluable patients with a reduction in tumor size [4]: 65%
Plasma exposure, fed state versus shorter fasting durations ([5]; 2 h before and 2 h after dosing, and 1 h before and 1 h after dosing): no difference in exposure
Plasma exposure, fed state versus overnight fasting state ([5]; Western healthy volunteers): lower plasma exposure
Hemoglobin change in treated patients [6]: Elevation of hemoglobin

CNC(=O)c1cc(Oc2ccc(NC(=O)Nc3ccc(Cl)c(C(F)(F)F)c3)cc2)ccn1 [sorafenib]
Hypothyroidism and thyroid dysfunction, patients [7]: ~ 20%
Hemoglobin change in treated patients [6]: Elevation of hemoglobin

CCN(CC)CCNC(=O)c1c(C)[nH]c(/C=C2\C(=O)Nc3ccc(F)cc32)c1C [sunitinib]
Hypothyroidism and thyroid dysfunction, patients [7]: 36–85%
Hemoglobin change in treated patients [6]: Elevation of hemoglobin
